This note sets out measurements from ChEMBL document CHEMBL1938363, “Synthesis of dihydrofuran-fused perhydrophenanthrenes having a phenolic hydroxyl group as a novel anti-Alzheimer's disease agent” (Bioorg Med Chem Lett, 2012).

Experiment [1] is described as follows: Inhibition of amyloid beta (25 to 35)-mediated damage in Sprague-Dawley rat neurons assessed as dendritic extension at 1 uM treated 4 days after amyloid beta-challenge measured after 4 days by immunostaining method. The essentials: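 Rat cortical neurons were exposed to Aβ for 4 days before the test compounds were added. Dendrite length was quantified after a further 4 days. The vehicle control was 0.1% DMSO given to Aβ-exposed cells, and the normal control was cells without Aβ treatment.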

A short description of experiment [2]: Inhibition of amyloid beta (1 to 42)-mediated damage in Sprague-Dawley rat neurons assessed as axonal extension at 1 uM treated 3 days after amyloid beta-challenge measured after 5 days by immunostaining method.
The nature of experiment [3]: Inhibition of amyloid beta (1 to 42)-mediated damage in Sprague-Dawley rat neurons assessed as dendritic extension at 1 uM administered 3 days after amyloid beta-challenge measured after 5 days by immunostaining method.

Molecules are shown by their SMILES. Calls of active or inactive are those of the source. The rule behind the calls is not given here.

For `CC(C)[Si](Oc1ccc2c(c1)C[C@H]1OC=C3[C@H]1[C@@]2(C#N)CCC31OCCO1)(C(C)C)C(C)C`, the inhibition result in experiment [1] was “inactive”. Regarding `N#C[C@]12CCC3(OCCO3)C3=CO[C@H](Cc4cc(OCc5ccccc5)ccc41)[C@@H]32`, the inhibition result in experiment [1] was “inactive”. As for `N#C[C@]12CCC3(OCCO3)C3=CO[C@H](Cc4cc(OS(=O)(=O)C(F)(F)F)ccc41)[C@@H]32`, the inhibition result in experiment [1] is “inactive”. Take `COc1cc2c(cc1O)C[C@H]1OC=C3[C@H]1[C@@]2(C#N)CCC31OCCO1`: the inhibition entry in experiment [2] and in experiment [3] was “Active” in each case. On to `N#C[C@]12CCC3(OCCO3)C3=CO[C@H](Cc4ccc(O)cc41)[C@@H]32`, for which the inhibition result in experiment [2] and in experiment [3] was “Active” each time.

On to `N#C[C@]12CCC3(OCCO3)C3=CO[C@H](Cc4cc(O)ccc41)[C@@H]32`, for which the inhibition entry in experiment [1] and in experiment [3] was “Active” each time.

Turning to `COc1cc2c(cc1O)[C@]1(C#N)CCC3(OCCO3)C3=CO[C@H](C2)[C@@H]31`, the inhibition result in experiment [2] and in experiment [3] was “Active” throughout. In the case of `N#C[C@]12CCC3(OCCO3)C3=CO[C@H](Cc4cc(OCc5cc(F)cc(F)c5)ccc41)[C@@H]32`, the inhibition entry in experiment [1] is “inactive”. Still for that read-out and setting: next, `N#C[C@]12CCC3(OCCO3)C3=CO[C@H](Cc4cc(-c5ccccc5)ccc41)[C@@H]32`: “inactive”; `N#C[C@]12CCC3(OCCO3)C3=CO[C@H](Cc4cc(OC(F)(F)F)ccc41)[C@@H]32`: “inactive”.
